The text below walks through data of ChEMBL document CHEMBL1141192 (J Med Chem, 2005).

One data set deals with Rattus norvegicus. The experiment in a line: Inhibition of the licking and biting response at 20 mg/kg, po in rat by formalin paw antinociceptive assay. Type of data set: functional. Particulars: Sprague-Dawley. The procedure, abridged: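 Screening: fasted male SD rats (105–115 g), three per compound, 20 mg/kg po in 0.1% MC 15 min before 2% formalin (50 μL s.c., right hindpaw). Licking/biting scored 5 s per 30 s; percent inhibition reported for 2nd phase (15–30 min); positive control 5 mg/kg po each run.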

In the next data set the target is Adenosine kinase (Homo sapiens, UniProt P55263). The data set can be described thus: Inhibitory activity against recombinant human adenosine kinase.
A short description of data set [1]: Solubility in water at pH 7.4.

In brackets after ≈: the same amount, converted by molar mass.

Adenosine kinase, sequence (P55263 whole entry): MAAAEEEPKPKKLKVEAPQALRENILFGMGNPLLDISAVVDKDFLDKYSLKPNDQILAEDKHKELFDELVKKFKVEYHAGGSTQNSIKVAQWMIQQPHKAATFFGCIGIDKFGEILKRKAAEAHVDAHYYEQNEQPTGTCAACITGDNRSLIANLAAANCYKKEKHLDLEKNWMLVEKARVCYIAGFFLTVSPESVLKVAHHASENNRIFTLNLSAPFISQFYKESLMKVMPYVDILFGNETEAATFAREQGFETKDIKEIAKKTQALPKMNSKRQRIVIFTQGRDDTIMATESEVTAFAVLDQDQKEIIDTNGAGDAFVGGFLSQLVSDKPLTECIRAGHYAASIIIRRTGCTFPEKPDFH

For the compound `O=C(CNc1ncnc2c1c(-c1ccccc1)cn2[C@@H]1O[C@H](CO)[C@@H](O)[C@H]1O)NC1CC1`, the inhibition in vivo (in general, the change of the read-out against control, counted positive when it falls) at 20 mg/kg with Rattus norvegicus was found to be 21%. For the same compound, the 50% inhibitory concentration (IC50) (usually the concentration needed to halve the response being measured) at Adenosine kinase was determined as 3 nM. For the same compound, the solubility (as a rule, the concentration that dissolves in the medium under given conditions) in data set [1] came out at 76 µg/mL (≈ 173 µM).

Turning to `O=C(CNc1ncnc2c1c(-c1ccccc1)cn2COCCO)Nc1ccc(Cl)cc1`, the inhibition in vivo at 20 mg/kg in the data set on Rattus norvegicus is 31%. Further, the IC50 at Adenosine kinase was 60 nM. The compound further displayed a solubility in data set [1] of less than 0.05 µg/mL.

As to `C[C@H]1O[C@@H](n2cc(-c3ccccc3)c3c(NC4CC4)ncnc32)[C@H](O)[C@@H]1O`, the IC50 on Adenosine kinase amounted to 380 nM. Also, the solubility in data set [1] worked out at 36 µg/mL (≈ 98.2 µM).

Turning to `C[C@H]1O[C@@H](n2nc(-c3ccccc3)c3c(NCC(=O)NC4CC4)ncnc32)[C@H](O)[C@@H]1O`, in the data set with Rattus norvegicus, the inhibition in vivo at 20 mg/kg turned out to be 7%. The IC50 on Adenosine kinase turned out to be 6 nM. The compound also registered a solubility in data set [1] of 620 µg/mL (≈ 1460 µM).

For the compound `O=C(CNc1ncnc2c1c(-c1ccccc1)nn2[C@@H]1O[C@H](CO)[C@@H](O)[C@H]1O)NC1CC1`, the inhibition in vivo at 20 mg/kg with Rattus norvegicus is 6%. Further, the IC50 at Adenosine kinase was 10 nM. Besides, in data set [1], the concentration in solution (solubility) came to 370 µg/mL (≈ 840 µM).

Take `C[C@H]1O[C@@H](n2cc(-c3ccccc3)c3c(NCC(=O)NCC4CC4)ncnc32)[C@H](O)[C@@H]1O`: the inhibition in vivo at 20 mg/kg with Rattus norvegicus is 42%. At Adenosine kinase, the IC50 was 6 nM. The compound further yielded a solubility in data set [1] of 12 µg/mL (≈ 27.4 µM).

On to `CNC(=O)CNc1ncnc2c1c(-c1ccccc1)cn2[C@@H]1O[C@H](C)[C@@H](O)[C@H]1O`, for which the inhibition in vivo at 20 mg/kg in the data set on Rattus norvegicus came to 35%. Besides, the IC50 on Adenosine kinase was found to be 0.8 nM. The compound further gave a solubility in data set [1] of 240 µg/mL (≈ 604 µM).

Turning to `CCCNC(=O)CNc1ncnc2c1c(-c1ccccc1)cn2[C@@H]1O[C@H](C)[C@@H](O)[C@H]1O`, the inhibition in vivo at 20 mg/kg in the data set with Rattus norvegicus turned out to be 41%. On Adenosine kinase, the IC50 amounted to 7 nM. Moreover, the solubility in data set [1] came out at 38 µg/mL (≈ 89.3 µM).

Consider `C[C@H]1O[C@@H](n2cc(-c3ccccc3)c3c(NCC(=O)N(C)C4CC4)ncnc32)[C@H](O)[C@@H]1O`, for which the IC50 at Adenosine kinase worked out at 460 nM. In data set [1], this compound yielded a solubility of 105 µg/mL (≈ 240 µM).

As for `C[C@H]1O[C@@H](n2cc(-c3ccccc3)c3c(NCC(=O)Nc4ccc(Cl)cc4)ncnc32)[C@H](O)[C@@H]1O`, the inhibition in vivo at 20 mg/kg with Rattus norvegicus came out at 62%. For the same compound, the half-maximal inhibitory concentration (IC50) at Adenosine kinase turned out to be 0.2 nM. In data set [1], this compound yielded a solubility of less than 0.05 µg/mL.

For `C[C@H](Nc1ncnc2c1c(-c1ccccc1)cn2[C@@H]1O[C@H](C)[C@@H](O)[C@H]1O)C(=O)NC1CC1`, the IC50 on Adenosine kinase came to 530 nM. The same compound displayed a solubility in data set [1] of 480 µg/mL (≈ 1100 µM).

The compound `C[C@H]1O[C@@H](n2cc(-c3ccccc3)c3c(Nc4ccc(F)cc4)ncnc32)[C@H](O)[C@@H]1O` gave a solubility in data set [1] of less than 0.05 µg/mL.

For `CCCOC(=O)Nc1ncnc2c1c(-c1ccccc1)cn2[C@@H]1O[C@H](C)[C@@H](O)[C@H]1O`, at Adenosine kinase, the IC50 was determined as 4 nM.

With `CC(C)CNc1ncnc2c1c(-c1ccccc1)cn2[C@@H]1O[C@H](C)[C@@H](O)[C@H]1O`, the IC50 at Adenosine kinase came out at 140 nM. In addition, in data set [1], the solubility was found to be 3 µg/mL (≈ 7.84 µM).

In the case of `C[C@H]1O[C@@H](n2cc(-c3ccccc3)c3c(NCCC(N)=O)ncnc32)[C@H](O)[C@@H]1O`, the IC50 at Adenosine kinase came to 2500 nM.

On to `O=C(CNc1ncnc2c1c(-c1ccccc1)cn2[C@@H]1OC[C@@H](O)[C@H]1O)Nc1ccccc1`, for which, in the data set on Rattus norvegicus, the inhibition in vivo at 20 mg/kg was found to be 37%. Also, the IC50 on Adenosine kinase is 0.6 nM.

`C[C@H]1O[C@@H](n2cc(-c3ccccc3)c3c(NCC(N)=O)ncnc32)[C@H](O)[C@@H]1O`: the IC50 on Adenosine kinase worked out at 2 nM. In data set [1], the solubility came out at 750 µg/mL (≈ 1960 µM).

As to `CCONC(=O)CNc1ncnc2c1c(-c1ccccc1)cn2[C@@H]1O[C@H](C)[C@@H](O)[C@H]1O`, in the data set on Rattus norvegicus, the inhibition in vivo at 20 mg/kg worked out at 0%. Also, the half-maximal inhibitory concentration (IC50) on Adenosine kinase worked out at 5 nM. Further, the solubility in data set [1] came out at 535 µg/mL (≈ 1250 µM).

On to `CCCNc1ncnc2c1c(-c1ccccc1)cn2[C@@H]1O[C@H](C)[C@@H](O)[C@H]1O`, for which the IC50 at Adenosine kinase is 100 nM. For the same compound, in data set [1], the solubility was found to be 16 µg/mL (≈ 43.4 µM).

Regarding `COCCCNC(=O)CNc1ncnc2c1c(-c1ccccc1)cn2[C@@H]1O[C@H](C)[C@@H](O)[C@H]1O`, the inhibition in vivo at 20 mg/kg with Rattus norvegicus was found to be 24%. Further, the IC50 on Adenosine kinase was 2 nM.

`O=C(CNc1ncnc2c1c(-c1ccccc1)cn2[C@@H]1OC[C@@H](O)[C@H]1O)NC1CC1`: the inhibition in vivo at 20 mg/kg with Rattus norvegicus was found to be 17%. In addition, on Adenosine kinase, the IC50 stood at 20 nM. Moreover, in data set [1], the solubility came to 280 µg/mL (≈ 684 µM).

On to `CNC(=O)Nc1ncnc2c1c(-c1ccccc1)cn2[C@@H]1O[C@H](C)[C@@H](O)[C@H]1O`, for which the IC50 at Adenosine kinase worked out at 27 nM. The compound also returned a solubility in data set [1] of 32 µg/mL (≈ 83.5 µM).

`C[C@H]1O[C@@H](n2cc(-c3ccccc3)c3c(NCC(=O)NCCN(C)C)ncnc32)[C@H](O)[C@@H]1O`: the IC50 at Adenosine kinase was 300 nM. Moreover, in data set [1], the solubility was greater than 1000 µg/mL.

For `C[C@H]1O[C@@H](n2cc(-c3ccccc3)c3c(NC(=O)C(=O)NC4CC4)ncnc32)[C@H](O)[C@@H]1O`, the inhibition in vivo at 20 mg/kg in the data set on Rattus norvegicus was determined as 17%. The IC50 on Adenosine kinase came to 1.3 nM. In addition, the solubility in data set [1] came out at 17 µg/mL (≈ 38.9 µM).

Turning to `C[C@H]1O[C@@H](n2cc(-c3ccccc3)c3c(NCC(=O)Nc4ccccc4)ncnc32)[C@H](O)[C@@H]1O`, in the data set on Rattus norvegicus, the inhibition in vivo at 20 mg/kg came to 62%. Further, on Adenosine kinase, the IC50 was 0.5 nM. The same compound showed a solubility in data set [1] of less than 0.05 µg/mL.

Regarding `C[C@H]1O[C@@H](n2cc(-c3ccccc3)c3c(NC/C(S)=N\C4CC4)ncnc32)[C@H](O)[C@@H]1O`, the inhibition in vivo at 20 mg/kg in the data set with Rattus norvegicus amounted to 22%. For the same compound, at Adenosine kinase, the IC50 stood at 0.5 nM. For the same compound, the solubility in data set [1] is 8 µg/mL (≈ 18.2 µM).

In the case of `C[C@@H](Nc1ncnc2c1c(-c1ccccc1)cn2[C@@H]1O[C@H](C)[C@@H](O)[C@H]1O)C(=O)NC1CC1`, on Adenosine kinase, the IC50 was 2500 nM.

On to `C[C@H]1O[C@@H](n2cc(-c3ccccc3)c3c(NCC4CC4)ncnc32)[C@H](O)[C@@H]1O`, for which the 50% inhibitory concentration (IC50) at Adenosine kinase was 45 nM. In addition, the solubility in data set [1] amounted to 0.1 µg/mL (≈ 0.263 µM).

In the case of `C[C@H]1O[C@@H](n2cc(-c3ccccc3)c3c(NCC(=O)NCCCN(C)C)ncnc32)[C@H](O)[C@@H]1O`, in the data set on Rattus norvegicus, the inhibition in vivo at 20 mg/kg turned out to be 22%. Besides, the IC50 on Adenosine kinase worked out at 145 nM. This compound also registered a solubility in data set [1] greater than 1000 µg/mL.

Take `CC(C)CNC(=O)CNc1ncnc2c1c(-c1ccccc1)cn2[C@@H]1O[C@H](C)[C@@H](O)[C@H]1O`: in the data set on Rattus norvegicus, the inhibition in vivo at 20 mg/kg came to 16%. Also, at Adenosine kinase, the IC50 amounted to 4 nM. In data set [1], this compound yielded a solubility of 7 µg/mL (≈ 15.9 µM).

On to `CC(C)NC(=O)CNc1ncnc2c1c(-c1ccccc1)cn2[C@@H]1O[C@H](C)[C@@H](O)[C@H]1O`, for which the inhibition in vivo at 20 mg/kg with Rattus norvegicus worked out at 74%. Moreover, the concentration for half-maximal inhibition (IC50) at Adenosine kinase stood at 25 nM. This compound had a solubility in data set [1] of 26 µg/mL (≈ 61.1 µM).

Take `O=C(CNc1[nH]cnc2ncc(-c3ccccc3)c1-2)NC1CC1`: the IC50 at Adenosine kinase is greater than 10000 nM.

For the compound `C[C@H]1O[C@@H](n2cc(-c3ccccc3)c3c(NCC(=O)NC4CCC4)ncnc32)[C@H](O)[C@@H]1O`, the inhibition in vivo at 20 mg/kg in the data set on Rattus norvegicus is 60%. Moreover, the IC50 on Adenosine kinase was found to be 1.3 nM. In data set [1], this compound returned a solubility of 44 µg/mL (≈ 101 µM).

For `C[C@H]1O[C@@H](n2cc(-c3ccccc3)c3c(NCC(=O)NC4CCCC4)ncnc32)[C@H](O)[C@@H]1O`, the inhibition in vivo at 20 mg/kg in the data set with Rattus norvegicus stood at 16%. Moreover, the concentration for half-maximal inhibition (IC50) at Adenosine kinase stood at 1 nM. The compound further displayed a solubility in data set [1] of 6 µg/mL (≈ 13.3 µM).

In the case of `O=C(CNc1ncnc2c1c(-c1ccccc1)cn2COCCO)NC1CC1`, the IC50 on Adenosine kinase worked out at 1700 nM. The solubility in data set [1] was determined as 270 µg/mL (≈ 708 µM).

In the case of `C[C@H]1O[C@@H](n2cc(I)c3c(NCC(=O)NC4CC4)ncnc32)[C@H](O)[C@@H]1O`, at Adenosine kinase, the IC50 is 880 nM. Further, the solubility in data set [1] was 5 µg/mL (≈ 10.6 µM).

Regarding `O=C(CNc1ncnc2c1c(-c1ccccc1)nn2[C@@H]1O[C@H](CO)[C@@H](O)[C@H]1O)Nc1ccccc1`, in the data set with Rattus norvegicus, the inhibition in vivo at 20 mg/kg is -10%. Also, the IC50 on Adenosine kinase was found to be 0.9 nM. The same compound returned a solubility in data set [1] of 7 µg/mL (≈ 14.7 µM).

For the compound `C[C@H]1O[C@@H](n2cc(-c3ccccc3)c3c(NCC(=O)NCCCO)ncnc32)[C@H](O)[C@@H]1O`, the inhibition in vivo at 20 mg/kg in the data set with Rattus norvegicus is 4%. For the same compound, the concentration for half-maximal inhibition (IC50) at Adenosine kinase was determined as 16 nM. The same compound returned a solubility in data set [1] of 650 µg/mL (≈ 1470 µM).

Take `COCCNC(=O)CNc1ncnc2c1c(-c1ccccc1)cn2[C@@H]1O[C@H](C)[C@@H](O)[C@H]1O`: the inhibition in vivo at 20 mg/kg in the data set with Rattus norvegicus came out at 44%. Besides, the IC50 on Adenosine kinase was 38 nM. The compound further had a solubility in data set [1] of 230 µg/mL (≈ 521 µM).

On to `CCNC(=O)CNc1ncnc2c1c(-c1ccccc1)cn2[C@@H]1O[C@H](C)[C@@H](O)[C@H]1O`, for which the inhibition in vivo at 20 mg/kg with Rattus norvegicus was 52%. For the same compound, the IC50 on Adenosine kinase worked out at 40 nM. The concentration in solution in data set [1] (solubility) was 140 µg/mL (≈ 340 µM).

As for `CCN(CC)CCNC(=O)CNc1ncnc2c1c(-c1ccccc1)cn2[C@@H]1O[C@H](C)[C@@H](O)[C@H]1O`, the inhibition in vivo at 20 mg/kg in the data set with Rattus norvegicus amounted to 11%. Besides, the IC50 on Adenosine kinase turned out to be 210 nM. The solubility in data set [1] was greater than 1000 µg/mL.

As for `C[C@H]1O[C@@H](n2cc(-c3ccccc3)c3c(Nc4ccccc4)ncnc32)[C@H](O)[C@@H]1O`, the solubility in data set [1] is less than 0.05 µg/mL.
